In ChEMBL document CHEMBL1130800, “Complexation of okadaic acid: a preliminary study” (1998):

Assays:
Type in all cases: functional
Rattus norvegicus [1] = species: Rattus norvegicus; assay: Decrease in tone in estrogen-primed rat uterus at 20 uM in [Ca2+] free K+free solution
In short: (§1)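 Uterine strips from estradiol benzoate-primed (100 μg Kg⁻¹ ip, 24 h) virgin female Wistar rats, 200-250 g, in Sund's PSS (Ca²⁺-free, Na⁺/Ca²⁺-free, or K⁺/Ca²⁺-free with KCl omitted), 32°C, 95% O₂/5% CO₂, 0.5 g resting force. One 20 μM application per strip. Isometric tension decline measured at 120 min, as % of the agent's maximal tension increase. Mean ± s.e.m.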

Rattus norvegicus [2] = species: Rattus norvegicus; assay: Emax value in estrogen-primed rat uterus at 20 uM in [Ca2+] free Na+free solution
In short: (§2)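 Strips from oestrogen-primed Wistar rat uterus, 0.5 g resting force, in Sund's PSS variants (Ca²⁺-free; Na⁺- and Ca²⁺-free; K⁺- and Ca²⁺-free) at 32°C. A single 20 μM addition per strip. Maximal isometric contraction expressed as % of the maximal tension evoked by ACh 1 mM in the same strip. Mean ± s.e.m.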

Rattus norvegicus [3] = species: Rattus norvegicus; assay: Time to peak tension(min) in estrogen-primed rat uterus at 20 uM in [Ca2+] free Na+free solution
In short: (§3)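 Isometric recording at 32°C of uterine strips from estrogen-primed (100 μg Kg⁻¹ ip estradiol benzoate, 24 h prior) female Wistar rats, in Ca²⁺-free, Na⁺/Ca²⁺-free or K⁺/Ca²⁺-free Sund's PSS. Each strip received one 20 μM application. Time to peak tension (min) measured from the onset of the tension increase. Mean ± s.e.m.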

Rattus norvegicus [4] = species: Rattus norvegicus; assay: Duration of plateau(min) in estrogen-primed rat uterus at 20 uM in [Ca2+] free Na+free solution
In short: (§4)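 Estrus-confirmed, oestrogen-primed rat uterine longitudinal strips in Ca²⁺-free, Na⁺/Ca²⁺-free or K⁺/Ca²⁺-free Sund's PSS at 32°C, gassed 95% O₂/5% CO₂. Strips equilibrated 45 min, then given repeated ACh 1 mM until responses were reproducible. A single 20 μM dose per strip. Contraction plateau duration (min) taken from isometric recordings. Mean ± s.e.m.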

Rattus norvegicus [5] = species: Rattus norvegicus; assay: Duration of plateau(min) in estrogen-primed rat uterus at 20 uM in Ca+2-free solution; in short: as §4
Rattus norvegicus [6] = species: Rattus norvegicus; assay: Emax value in estrogen-primed rat uterus at 20 uM in Ca+2-free K+free solution; in short: as §2
Rattus norvegicus [7] = species: Rattus norvegicus; assay: Decrease in tone in estrogen-primed rat uterus at 20 uM in Ca+2-free solution; in short: as §1
Rattus norvegicus [8] = species: Rattus norvegicus; assay: Decrease in tone in estrogen-primed rat uterus at 20 uM in [Ca2+] free Na+free solution; in short: as §1
Rattus norvegicus [9] = species: Rattus norvegicus; assay: Emax value in estrogen-primed rat uterus at 20 uM in Ca+2-free solution; in short: as §2
Rattus norvegicus [10] = species: Rattus norvegicus; assay: Time to peak tension(min) in estrogen-primed rat uterus at 20 uM in [Ca2+] free K+free solution; in short: as §3
Rattus norvegicus [11] = species: Rattus norvegicus; assay: Duration of plateau(min) in estrogen-primed rat uterus at 20 uM in [Ca2+] free K+free solution; in short: as §4
Rattus norvegicus [12] = species: Rattus norvegicus; assay: Time to peak tension(min) in estrogen-primed rat uterus at 20 uM in Ca+2-free solution; in short: as §3

In the case of C=C1[C@@H](O)[C@@H]2O[C@]3(CC[C@H](/C=C/[C@@H](C)[C@@H]4CC(C)=C[C@@]5(O[C@H](C[C@@](C)(O)C(=O)O)CC[C@H]5O)O4)O3)CC[C@H]2O[C@@H]1[C@@H](O)C[C@H](C)[C@H]1O[C@@]2(CCCCO2)CC[C@H]1C [OKADAIC ACID], the Decrease in tone (Rattus norvegicus [1]) is reported as 58.1, the Emax (Rattus norvegicus [2]) is reported as 150.8 and the “Time to peak tension” value (Rattus norvegicus [3]) is reported as 25.1 min. It also gave a Duration of plateau (Rattus norvegicus [4]) of 3.8 min, a Duration of plateau (Rattus norvegicus [5]) of 2.1 min and an Emax (Rattus norvegicus [6]) of 6.2. It also gave a Decrease in tone (Rattus norvegicus [7]) of 85.7, a Decrease in tone (Rattus norvegicus [8]) of 94.8 and an Emax (Rattus norvegicus [9]) of 107.9. For the same compound, the “Time to peak tension” value (Rattus norvegicus [10]) was 28.5 min, the Duration of plateau (Rattus norvegicus [11]) was 12.8 min and the “Time to peak tension” value (Rattus norvegicus [12]) was 27.2 min.
In the case of C=C1[C@@H](O)[C@@H]2O[C@@]3(CCC2O[C@@H]1[C@@H](O)C[C@H](C)C1O[C@@]2(CCCCO2)CC[C@H]1C)CC[C@H](/C=C/[C@@H](C)[C@@H]1CC(C)=C[C@@]2(O[C@H](C[C@@](C)(O)C(=O)O)CC[C@H]2O)O1)O3 (some centres undefined), the Decrease in tone (Rattus norvegicus [1]) is reported as 98, the Emax (Rattus norvegicus [2]) is reported as 186.5 and the “Time to peak tension” value (Rattus norvegicus [3]) is reported as 30.3 min. It also gave a Duration of plateau (Rattus norvegicus [4]) of 4.2 min, a Duration of plateau (Rattus norvegicus [5]) of 3.7 min and an Emax (Rattus norvegicus [6]) of 135.2. For the same compound, the Decrease in tone (Rattus norvegicus [7]) was 92.8, the Decrease in tone (Rattus norvegicus [8]) was 93.3 and the Emax (Rattus norvegicus [9]) was 101.7. The “Time to peak tension” value (Rattus norvegicus [10]) was 20.7 min, the Duration of plateau (Rattus norvegicus [11]) was 2.9 min and the “Time to peak tension” value (Rattus norvegicus [12]) was 23 min.
